Measurements reported in PubChem BioAssay.
Active and inactive are the calls of the source.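 How the source made its calls, unless noted: active means viability loss from added drug above about 55%, and viability with drug at most 40%, in both replicates (limit read from the data, passing the limit was not always enough); inconclusive means both conditions met in only one replicate; inactive means neither replicate meets both conditions.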

Legend:
[1] = HUVEC growth inhibition – cell-based, human, primary screen (AID 575;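 active means viability at or below 30% in both replicate assays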;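 further: 100% = median of untreated cell wells with 0.1% DMSO on each plate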); conditions: HUVEC proliferation, CellTiter-Glo luminescence, 72 h; at 10 µM; stronger effect = lower value
Procedure, shortened: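 Test system: primary human umbilical vein endothelial cells. Quantity: 1250 cells/well. Compound: single 10 µM dose, 0.1% DMSO, from 5x medium stock. Timing: 72 h treatment at 37 °C. Detection: ATP-based CellTiter-Glo luminescent read. Benchmarks: vehicle and MePR control wells. Format: 384-well plates coated with collagen.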

[2] = growth inhibitors of H69AR lung tumor, primary screen, human, duplicate replicates (AID 580;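 active means viability at or under a set limit in both replicates, limit being median viability minus 3 SD, cut at about 48% in these data, passing the limit was not always enough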;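 further: 100% = mean luminescence of untreated wells and 0% = no signal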); conditions: H69AR lung tumor cells viability, ATP luminescence, 72 h; at 10 µM; stronger effect = lower value
[3] = reversal of MRP1-mediated doxorubicin resistance, pilot screen, H69AR cells, doxorubicin co-treatment (AID 601); conditions: CellTiter-Glo, 72 h, at 10 µM; for differential viability (reversal): stronger effect = higher value
[4] = 384-well plate pilot, post-Golgi transport modulator project, inhibition of yeast transport mutant growth (AID 636; in the data active means inhibition above about 31%); conditions: absorbance 615 nm, about 18 h, stronger effect = higher value
[5] = growth suppression of yeast trafficking mutant, preliminary HTS, modulators of trafficking downstream of Golgi apparatus project, 1536-format plate, OD 615 nm (AID 637; in the data active means inhibition above about 30%); conditions: yeast transport mutant growth, absorbance 615 nm, 18 h; stronger effect = higher value
[6] = H69AR cells + 2 uM doxorubicin, measured here: viability with 2 uM doxorubicin, stronger effect = lower value
[7] = H69AR cells, compound alone cytotoxicity

SMILES | viability [1] | viability [2] | differential viability (reversal) ([3]; H69AR cells + 2 uM doxorubicin) | viability [3, 6] | viability [3, 7] | inhibition [4] | inhibition [5]
CC1Cc2ccccc2N1C(=O)Cc1cccs1 (stereo not given) | 84.8% (inactive) | 108% (inactive) | 16.1% (inactive) | 92.3% | 108% | -1.71% (inactive) | 2.06% (inactive)
CCOC(=O)C1CCN(C(=O)CN(Cc2ccccc2)S(C)(=O)=O)CC1 | 112% (inactive) | 92.1% (inactive) | -1.19% (inactive) | 93.3% | 92.1% | -6.4% (inactive) | 2.7% (inactive)
CC1CCN(C(=O)CSc2nnc(-c3cccnc3)n2C2CCCCC2)CC1 | 112% (inactive) | 97.5% (inactive) | -3.36% (inactive) | 101% | 97.5% | -2.76% (inactive) | 0.16% (inactive)
C=C(C)CSc1nnc2[nH]c(=O)cc(N)n12 | 65.8% (inactive) | 87.9% (inactive) | 13.4% (inactive) | 74.5% | 87.9% | -2.63% (inactive) | 7.62% (inactive)
CCN(CC(=O)O)S(=O)(=O)c1cc(Cl)ccc1Cl | 96.5% (inactive) | 90.9% (inactive) | -1.08% (inactive) | 92% | 90.9% | -7.2% (inactive) | -1.75% (inactive)
COc1ccccc1-c1ccc(Nc2cccc(C(C)=O)c2)nn1 | 55.8% (inactive) | 71.6% (inactive) | 15.8% (inactive) | 55.8% | 71.6% | -0.52% (inactive) | -4.92% (inactive)
Cc1nc2ccccc2c(=O)n1NC(=O)c1ccc(F)cc1Cl | 103% (inactive) | 94.2% (inactive) | -4.19% (inactive) | 98.4% | 94.2% | -4.34% (inactive) | 2.22% (inactive)
COc1ccc(CCNC(=O)C2CCCN(c3nn4c(=O)cc(C)nc4s3)C2)cc1OC (stereo not given) | 78.6% (inactive) | 86.4% (inactive) | -4.58% (inactive) | 91% | 86.4% | -6.8% (inactive) | 3.65% (inactive)
COCCNC(=O)c1ccc(Cl)c(Cl)c1 | 108% (inactive) | 102% (inactive) | 17% (inactive) | 85% | 102% | -3.16% (inactive) | -0.16% (inactive)
CCOC(=O)N1CCN(C(=O)Nc2ccc(Cl)cc2)CC1 | 97.7% (inactive) | 98.3% (inactive) | 14.8% (inactive) | 83.4% | 98.3% | -3.55% (inactive) | 4.6% (inactive)
O=c1c2ccc(-c3nnc4n3-c3ccccc3SC4)cc2nc2n1CCCCC2 | 94.9% (inactive) | 94.4% (inactive) | 8.88% (inactive) | 85.5% | 94.4% | -5.33% (inactive) | 6.83% (inactive)
O=C(NCCN1CCCC1)C1COc2ccccc2O1 (stereo not given) | 105% (inactive) | 95.7% (inactive) | 1.77% (inactive) | 93.9% | 95.7% | -7.14% (inactive) | -3.02% (inactive)
CCOC(=O)c1sc(NC(=O)CSc2nc3c(cc2C#N)CCC3)c(C#N)c1C | 74.7% (inactive) | 91.1% (inactive) | -8.41% (inactive) | 99.5% | 91.1% | -5% (inactive) | -0.32% (inactive)
CCc1c(C(=O)Nc2cc(C)ccc2OC)[nH]c(C)c1C(C)=O | 45.3% (inactive) | 82% (inactive) | -1.42% (inactive) | 83.5% | 82% | -2.8% (inactive) | 14.3% (inactive)
COc1ccc(N2C(=O)CC(N3CCN(S(=O)(=O)c4c(F)cccc4F)CC3)C2=O)cc1OC (stereo not given) | 107% (inactive) | 103% (inactive) | 8.42% (inactive) | 94.3% | 103% | -2.34% (inactive) | -6.35% (inactive)
O=C(NCc1ccco1)c1cccc(-c2nnc(-c3ccccc3)o2)c1 | 59.4% (inactive) | 85.8% (inactive) | 5.49% (inactive) | 80.3% | 85.8% | -4.8% (inactive) | 2.86% (inactive)
CN(C)CCSc1nnc2sc3ccccc3n12 | 94.2% (inactive) | 92.8% (inactive) | -0.905% (inactive) | 93.7% | 92.8% | -5.92% (inactive) | -5.08% (inactive)
C=CCNc1oc(-c2cccc3ccccc23)nc1C#N | 92.5% (inactive) | 84.8% (inactive) | 0.75% (inactive) | 84.1% | 84.8% | -5.47% (inactive) | -0.95% (inactive)
CCn1c(SCC(=O)NCCc2ccc(Cl)cc2)nnc1-c1cccs1 | 87.7% (inactive) | 98.9% (inactive) | 4.62% (inactive) | 94.3% | 98.9% | 4.03% (inactive) | 3.17% (inactive)
CCSc1ccccc1C(=O)NCc1ccc(S(N)(=O)=O)cc1 | 99.2% (inactive) | 93.7% (inactive) | 6.25% (inactive) | 87.5% | 93.7% | -5.2% (inactive) | -1.27% (inactive)

SMILES | viability [1] | viability [2] | differential viability (reversal) ([3]; H69AR cells + 2 uM doxorubicin) | viability [3, 6] | viability [3, 7] | inhibition [4] | inhibition [5]
CCCN(CCC)CCNS(=O)(=O)c1ccc2c(c1)oc(=O)n2C | 97.1% (inactive) | 105% (inactive) | 12.9% (inactive) | 92.5% | 105% | -2.27% (inactive) | -2.06% (inactive)
Cc1nn(-c2ccccc2)c(Cl)c1C1C(C#N)=C(N)OC2=C1C(=O)CC(C)(C)C2 (stereo not given) | 49.1% (inactive) | 12.2% (active) | -72.2% (inactive) | 84.4% | 12.2% | -4.68% (inactive) | -4.29% (inactive)
CCNc1ccc2c(Cl)cc(=O)oc2c1 | 68.2% (inactive) | 79.8% (inactive) | 5.29% (inactive) | 74.5% | 79.8% | -5.73% (inactive) | -1.59% (inactive)
O=C(Nc1cc(C(F)(F)F)ccc1Cl)C1CCN(c2nnc(-n3cccc3)s2)CC1 | 80.2% (inactive) | 70.9% (inactive) | 7.64% (inactive) | 63.3% | 70.9% | -6% (inactive) | 2.22% (inactive)
COC(=O)C1(C(=O)OC)Sc2ccccc2C1=O | 87.2% (inactive) | 101% (inactive) | 10.6% (inactive) | 90.8% | 101% | -3.9% (inactive) | 3.33% (inactive)
S=c1[nH]ncn1-c1ccccn1 | 81.6% (inactive) | 93.9% (inactive) | -4.69% (inactive) | 98.6% | 93.9% | -5.33% (inactive) | -0.63% (inactive)
Cc1ccc(S(=O)(=O)N(C)CC(=O)NC2CC(C)(C)NC(C)(C)C2)cc1 | 93.1% (inactive) | 96.2% (inactive) | 8.25% (inactive) | 88% | 96.2% | -1.04% (inactive) | 0.32% (inactive)
CCOCCCNC(=O)c1ccc2c(c1)ncn2C1CCCC1 | 91% (inactive) | 95.8% (inactive) | 7.26% (inactive) | 88.5% | 95.8% | 2.24% (inactive) | -3.81% (inactive)
COC(=O)Cn1c2ccccc2c2nc(C)sc21 | 87.2% (inactive) | 92.7% (inactive) | 1.14% (inactive) | 91.5% | 92.7% | -0.8% (inactive) | -3.65% (inactive)
CCOc1ccc2cc(C#N)c(SCC(=O)N3CCC(C)CC3)nc2c1 | 43.5% (inactive) | 34.4% (active) | 0.44% (inactive) | 33.9% | 34.4% | -8.8% (inactive) | -1.11% (inactive)
COc1ccc(C(F)(F)F)cc1NC(=O)c1nc2nc(C)cc(C(F)F)n2n1 | 94% (inactive) | 79.9% (inactive) | -3.77% (inactive) | 83.7% | 79.9% | -1.56% (inactive) | -0.16% (inactive)
COc1cccc(-c2noc(CCC(=O)NC3CCCCC3)n2)c1 | 91.5% (inactive) | 97.6% (inactive) | 0.295% (inactive) | 97.3% | 97.6% | -2.63% (inactive) | -5.4% (inactive)
O=C(NCCN1CCCCCC1)c1ccc(N2CCCC2=O)cc1 | 91% (inactive) | 95.9% (inactive) | 3.38% (inactive) | 92.5% | 95.9% | -7.2% (inactive) | 12.5% (inactive)
O=C(Nc1ccc2c(c1)OCO2)c1cccc(Cl)c1 | 71.4% (inactive) | 104% (inactive) | 13.2% (inactive) | 90.3% | 104% | -3.87% (inactive) | 16.8% (inactive)
CCCc1n[nH]c2c1/C(=N/O)CC(c1ccccc1)C2 (stereo not given) | 49.5% (inactive) | 66.1% (inactive) | -14.4% (inactive) | 80.6% | 66.1% | -2.34% (inactive) | 2.86% (inactive)
O=S(=O)(c1ccccc1)N1CCSC1c1ccco1 (stereo not given) | 83.6% (inactive) | 72.2% (inactive) | -15.6% (inactive) | 87.9% | 72.2% | -0.13% (inactive) | 5.56% (inactive)
CCCCNC(=O)OC(C)CNC(=O)Oc1cccc(C)c1 (stereo not given) | 75.7% (inactive) | 93.8% (inactive) | 1.64% (inactive) | 92.2% | 93.8% | -4.08% (inactive) | 3.49% (inactive)
COc1ccc(S(=O)(=O)NCc2ccco2)cc1-c1nnc2c3ccccc3c(C)nn12 | 88.1% (inactive) | 83.9% (inactive) | -10.3% (inactive) | 94.2% | 83.9% | -5.92% (inactive) | 7.14% (inactive)
Cc1cc(C)c(OCC(=O)Nc2cccc(O)c2)cc1C | 78.2% (inactive) | 101% (inactive) | 3.2% (inactive) | 97.7% | 101% | -5.07% (inactive) | 3.97% (inactive)
Oc1ccc(-c2onc(C(F)(F)F)c2-c2cscn2)c(O)c1 | 108% (inactive) | 103% (inactive) | 5.71% (inactive) | 97.3% | 103% | -2.99% (inactive) | 4.92% (inactive)
